In PubChem BioAssay AID602317 (Southern Research Specialized Biocontainment Screening …, 2012) one finds viability and CC50 data, which are given here for 46 compounds.

Results filed as inconclusive are left out. The source made the active and inactive calls.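 How the source made its calls: active means viability under 80% at one or more tested concentrations, read as toxic; inconclusive means replicate runs disagree on whether the viability cutoff is met; inactive means viability stays at 80% or higher at every dose.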

Test system in one test: not listed separately
The test can be described thus: Vero E6 cell cytotoxicity, dose response, cytotoxicity control for PfM17LAP inhibitor project, set 3 (AID 602317). The settings on record: Vero E6 viability, CellTiter-Glo luminescence, 72 h; at 50 µM (top of the series). The procedure, abridged:
(§1)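 Material: Vero E6 cell line. Doses: 10-point compound series in 2-fold dilution steps. Schedule: 72 h compound exposure at 37 °C, 5% CO2. Measured by: CellTiter-Glo luminescence. Measure: % viability and CC50, 4-parameter fit.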
In general terms: In ATP-based viability assays light output follows the ATP content of the culture.
As to `COc1ccc(CCCN2CCN(C)CC2)cc1OC`, the viability is 99.5% (inactive).

For the compound `O=C(NCc1ccc2c(c1)OCO2)C1CCN(S(=O)(=O)c2ccc(Br)s2)CC1`, the viability was 95.4% (inactive).

Take `COC(=O)Cc1ccc(OCCN(C)C)cc1`: the viability was 98.9% (inactive).

Consider `COc1ccc(CCN(C)c2ccnc3ccccc23)cc1OC`, for which the viability is 84.9% (inactive).

Regarding `Oc1ccc(-c2csc(Nc3ncccn3)n2)cc1O`, the viability was 87.7% (inactive).

Regarding `COC(=O)Cc1ccc(OCC(C)C)cc1`, the viability is 109% (inactive).

With `CCCCOc1ccc(CNc2c(N(C)O)c(=O)c2=O)cc1`, the viability is 91% (inactive).

Consider `CCCCOc1ccc(C(C)C(=O)OC)cc1` (stereo unspecified), for which the viability is 97.4% (inactive).

In the case of `CC(C)(C(=O)NO)c1ccccc1`, the viability was 104% (inactive).

Take `CN(C)CCOc1ccc(CC(=O)O)cc1`: the viability is 98.8% (inactive).

Take `O=C(NO)c1cccc2ccccc12`: the viability was 84.7% (inactive).

`CN1CCN(CCc2ccc(O)c(O)c2)CC1`: the viability is 102% (inactive).

For `CCCOc1ccc(CC(=O)NO)cc1`, the viability was 91.5% (inactive).

Regarding `CCCCOc1ccc(CNc2c(N(O)Cc3ccccc3)c(=O)c2=O)cc1`, the viability was 95.5% (inactive).

On to `CN1CCN(CCCc2ccc(O)c(O)c2)CC1`, for which the viability is 96% (inactive).

On to `Cc1ccc(CC(=O)NO)cc1`, for which the viability is 104% (inactive).

As to `CCCOc1ccc(CC(=O)OC)cc1`, the viability was 100% (inactive).

As to `CCCCOc1cccc(CC(=O)OC)c1`, the viability was 99.7% (inactive).

`CCCOc1ccc(CC(=O)O)cc1`: the viability is 81.1% (inactive).

As for `CC[C@H](C)[C@H](NS(=O)(=O)c1ccc(Br)s1)C(=O)NCc1ccc2c(c1)OCO2`, the viability was 107% (inactive).

On to `CCCCOc1ccc(CC(=O)O)cc1`, for which the viability was 95.5% (inactive).

For `CCCCOc1ccc(C(C)C(=O)O)cc1` (stereo unspecified), the viability is 90.8% (inactive).

With `COc1ccc(CC(=O)NO)cc1`, the viability is 102% (inactive).

Turning to `Oc1ccc(CCNc2ccnc3ccccc23)cc1O`, the viability was 95.5% (inactive).

Consider `CN1CCN(c2nc(-c3ccc(O)c(O)c3)cs2)CC1`, for which the viability was 97.9% (inactive).

Regarding `CCCCOc1ccc(C(C)(C)C(=O)O)cc1`, the viability was 98.2% (inactive).

Consider `CCOc1ccc(CC(=O)NO)cc1`, for which the viability was 96.8% (inactive).

For the compound `CCCCOc1ccc(C(C)(C)C(=O)NO)cc1`, the viability was 81.2% (inactive).

As to `CCC(C)Oc1ccc(CC(=O)OC)cc1` (stereo unspecified), the viability was 93% (inactive).

A further test has as its system Vero E6 viability, CellTiter-Glo luminescence, 72 h. Described as above.
Conditions: not given
The procedure, abridged: as §1
Turning to `O=C(Cc1ccc(Oc2ccccc2)cc1)NO`, the CC50 is 45 µM.

In the case of `CC[C@H](C)[C@H](NS(=O)(=O)c1ccc(Br)s1)C(=O)NCc1ccc(Cl)cc1`, the CC50 was 46.4 µM.

Turning to `COc1ccc(CCNC(c2ccccc2)c2ccccc2)cc1OC`, the CC50 is 45.8 µM.

With `COc1ccc(CCNc2c3ccccc3nc3ccccc23)cc1OC`, the CC50 is 17.9 µM.

Regarding `CC[C@H](C)[C@H](NC(=O)c1ccc(C(C)(C)C)cc1)C(=O)NCc1ccc2c(c1)OCO2`, the half-maximal cytotoxic concentration (CC50) is 38.2 µM.

Take `Oc1ccc(CCNc2c3ccccc3nc3ccccc23)cc1O`: the cytotoxic concentration (CC50) was 45.4 µM.

Regarding `CCCCOc1ccc(CN(O)C(=O)c2ccccc2)cc1`, the half-maximal cytotoxic concentration (CC50) is 20.9 µM.

With `CCCCOc1ccc(CC(=O)N(C)O)cc1`, the CC50 is 44.6 µM.

For `CCc1ccc(NC(=O)Cc2nc(-c3ccc(O)c(O)c3)cs2)cc1`, the CC50 was 42.2 µM.

For the compound `CCCCCCCCCC(=O)NO`, the CC50 was 31 µM.

For the compound `O=C(Cc1ccc(OCc2ccccc2)cc1)NO`, the CC50 is 48.5 µM.

As for `Oc1ccc(CCNC(c2ccccc2)c2ccccc2)cc1O`, the CC50 was 38.7 µM.

As for `CCCCOc1ccc(CCC(=O)NO)cc1`, the CC50 is 34.1 µM.

`O=C(NCc1ccc(Cl)cc1)C1CCN(S(=O)(=O)c2ccc(Br)s2)CC1`: the CC50 is 21.8 µM.

Regarding `CN(O)C(=O)Cc1ccc(OCc2ccccc2)cc1`, the CC50 was 32.5 µM.

Consider `CCCCOc1ccc(C(C)C(=O)NO)cc1` (stereo unspecified), for which the CC50 was 40.8 µM.

In the case of `COc1ccc(CCN(C)c2c3ccccc3nc3ccccc23)cc1OC`, the CC50 is 40.8 µM.

What is called viability is a read-out of living cells in per cent, often relative to untreated cells. As usually defined, the CC50 is the concentration giving 50% cytotoxicity.
